Data as given in ChEMBL document CHEMBL4007382 (Eur J Med Chem, 2017).

Assays:
[1] = target: Cholinesterase (Equus caballus, UniProt P81908); test: Inhibition of equine serum BuChE using S-butyrylthiocholine iodide as substrate preincubated for 60 mins followed by substrate addition measured after 5 mins by Ellman's method
Summary of the method: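 Equine serum BChE (0.1 U/mL) in 100 mM sodium phosphate, pH 8, was preincubated at 37°C for 60 min with seven inhibitor concentrations (top 1×10^-5 M; stocks in acetonitrile:water 1:9). Added mix contained BTCh 2.5 mM and DTNB 3.4 mM. A412 was read for 5 min at 37°C, with enzyme-free blank subtracted. Triplicates.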

[2] = target: Acetylcholinesterase (Electrophorus electricus, UniProt O42275); test: Inhibition of electric eel AChE using S-acetylthiocholine iodide as substrate preincubated for 60 mins followed by substrate addition measured after 5 mins by Ellman's method
Chain of Acetylcholinesterase (O42275 whole entry): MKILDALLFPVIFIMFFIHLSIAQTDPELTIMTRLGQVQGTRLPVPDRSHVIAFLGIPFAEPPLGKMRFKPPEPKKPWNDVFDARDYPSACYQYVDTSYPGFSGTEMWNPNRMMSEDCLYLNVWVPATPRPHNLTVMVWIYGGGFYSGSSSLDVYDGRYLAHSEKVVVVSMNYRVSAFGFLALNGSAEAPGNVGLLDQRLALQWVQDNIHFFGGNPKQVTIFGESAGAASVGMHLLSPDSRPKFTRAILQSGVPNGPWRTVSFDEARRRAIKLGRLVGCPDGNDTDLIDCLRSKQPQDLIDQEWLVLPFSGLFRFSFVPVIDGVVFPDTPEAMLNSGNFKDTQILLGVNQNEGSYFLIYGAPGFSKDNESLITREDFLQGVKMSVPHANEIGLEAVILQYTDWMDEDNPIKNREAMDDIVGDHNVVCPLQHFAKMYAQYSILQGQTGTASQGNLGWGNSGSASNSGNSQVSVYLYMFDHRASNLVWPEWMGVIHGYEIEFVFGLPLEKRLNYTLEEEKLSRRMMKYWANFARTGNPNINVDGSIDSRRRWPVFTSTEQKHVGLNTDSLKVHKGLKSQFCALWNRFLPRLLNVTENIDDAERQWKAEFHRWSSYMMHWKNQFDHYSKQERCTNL

Chain of Cholinesterase (P81908 whole entry): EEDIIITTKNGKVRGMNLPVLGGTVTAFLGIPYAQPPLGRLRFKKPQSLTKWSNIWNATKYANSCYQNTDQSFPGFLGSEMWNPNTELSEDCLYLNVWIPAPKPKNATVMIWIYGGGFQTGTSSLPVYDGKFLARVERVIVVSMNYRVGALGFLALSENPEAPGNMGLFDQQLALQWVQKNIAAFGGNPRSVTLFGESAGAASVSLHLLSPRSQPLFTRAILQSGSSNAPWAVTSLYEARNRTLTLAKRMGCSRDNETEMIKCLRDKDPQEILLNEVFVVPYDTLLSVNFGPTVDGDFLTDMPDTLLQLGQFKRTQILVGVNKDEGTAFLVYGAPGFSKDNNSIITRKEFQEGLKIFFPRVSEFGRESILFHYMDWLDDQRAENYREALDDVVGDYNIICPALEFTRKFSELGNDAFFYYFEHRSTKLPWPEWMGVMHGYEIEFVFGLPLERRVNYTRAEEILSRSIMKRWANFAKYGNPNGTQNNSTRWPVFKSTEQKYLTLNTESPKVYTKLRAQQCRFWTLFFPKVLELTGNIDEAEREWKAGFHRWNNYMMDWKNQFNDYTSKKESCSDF

Row | Structure (SMILES) | IC50 [1] | IC50 [2]
1 | CN(C)C(=O)Oc1cc(OC(=O)N(C)C)cc(C(O)CNC2CCCCC2)c1 (stereo not given) | 224 nM | > 100000 nM
2 | CN(C)C(=O)Oc1cc(OC(=O)N(C)C)cc(C(O)CNC2CCCC2)c1 (stereo not given) | 130 nM | 65900 nM
3 | CN(C)C(=O)Oc1cc(OC(=O)N(C)C)cc(C(O)CNC(C)(C)c2ccccc2)c1 (stereo not given) | 476 nM | > 100000 nM
4 | CCN(C)C(=O)Oc1cc(OC(=O)N(C)CC)cc(C(O)CN2CCCCC2)c1 (stereo not given) | 108 nM | > 100000 nM
5 | CN(C)C(=O)Oc1cc(OC(=O)N(C)C)cc(C(O)CNc2ccccc2)c1 (stereo not given) | 2400 nM | > 100000 nM
6 | CCN(C)C(=O)Oc1cc(OC(=O)N(C)CC)cc(C(O)CNC(C)(C)C)c1 (stereo not given) | 113 nM | > 100000 nM
7 | CN(C)C(=O)Oc1cc(OC(=O)N(C)C)cc(C(O)CNc2ccc(I)cc2)c1 (stereo not given) | 4700 nM | > 100000 nM
8 | C#Cc1cccc(NCC(O)c2cc(OC(=O)N(C)C)cc(OC(=O)N(C)C)c2)c1 (stereo not given) | 686 nM | > 100000 nM
9 | CN(C)C(=O)Oc1cc(OC(=O)N(C)C)cc(C(O)CN2CCCC2)c1 (stereo not given) | 253 nM | 41300 nM
10 | CN(C)C(=O)Oc1cc(OC(=O)N(C)C)cc(C(O)CN2CCCCC2)c1 (stereo not given) | 100 nM | > 100000 nM
